ChEMBL document CHEMBL3046016, “Antifeedant and growth inhibitory effects of some neo-clerodane diterpenoids isolated from Clerodendron species (Verbenaceae) on Earias vitella and Spodoptera litura” (2003)

Tests used:
Type in all cases: functional
Earias vittella [1] = test: Insecticidal activity against third-instar larval stage of Earias vitella assessed as total larval duration time at 10 ug/cm3 administered through artificial diet containing Abelmoschus esculentus seed powder (reference value: 8.2 +/- 0.48 days)
Spodoptera litura [2] = test: Antifeedant activity against third-instar larval stage of Spodoptera litura in compound-treated castor leaves assessed as decrease in diet consumption at 5 ug/cm2 after 24 hr by no-choice leaf disk assay relative to acetone-treated control; parameters: scale not given: the % may be the effect or the level left
In short: (§1)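 Larvae were reared on castor leaves at 25 ± 2 °C. In a no-choice test, compound in acetone was painted on the abaxial side of castor leaf disks and air-dried. Five freshly molted third-instar larvae, starved 4 h, were placed per Petri dish with wet cotton. There were five replicates. After 24 h, consumed leaf area was read on a leaf area meter. %AF = 100 − (treated/control)×100.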

Spodoptera litura [3] = test: Antifeedant activity against third-instar larval stage of Spodoptera litura in compound-treated castor leaves assessed as decrease in diet consumption at 10 ug/cm2 after 24 hr by no-choice leaf disk assay relative to acetone-treated control; parameters: scale not given: the % may be the effect or the level left; in short: as §1
Spodoptera litura [4] = test: Insecticidal activity against female adult Spodoptera litura in compound-treated castor leaves assessed as adult longevity time at 5 ug/cm2 (reference value: 10 +/- 0.63 days)
Spodoptera litura [5] = test: Insecticidal activity against female adult Spodoptera litura in compound-treated castor leaves assessed as adult longevity time at 10 ug/cm2 (reference value: 10 +/- 0.63 days)
Spodoptera litura [6] = test: Insecticidal activity against male adult Spodoptera litura in compound-treated castor leaves assessed as adult longevity time at 5 ug/cm2 (reference value: 9.4 +/- 0.48 days)
Spodoptera litura [7] = test: Insecticidal activity against male adult Spodoptera litura in compound-treated castor leaves assessed as adult longevity time at 10 ug/cm2 (reference value: 9.4 +/- 0.48 days)
Spodoptera litura [8] = test: Insecticidal activity against adult Spodoptera litura in compound-treated castor leaves assessed as adult deformity at 5 ug/cm2 relative to control
Spodoptera litura [9] = test: Insecticidal activity against adult Spodoptera litura in compound-treated castor leaves assessed as adult deformity at 10 ug/cm2 relative to control
Spodoptera litura [10] = test: Insecticidal activity against adult Spodoptera litura in compound-treated castor leaves assessed as adult emergence at 5 ug/cm2 relative to control
Spodoptera litura [11] = test: Insecticidal activity against adult Spodoptera litura in compound-treated castor leaves assessed as adult emergence at 10 ug/cm2 relative to control
Spodoptera litura [12] = test: Insecticidal activity against pupal stage of Spodoptera litura in compound-treated castor leaves assessed as pupal mortality at 5 ug/cm2 relative to control
Spodoptera litura [13] = test: Insecticidal activity against pupal stage of Spodoptera litura in compound-treated castor leaves assessed as pupal mortality at 10 ug/cm2 relative to control
Spodoptera litura [14] = test: Insecticidal activity against pupal stage of Spodoptera litura in compound-treated castor leaves assessed as pupal weight at 5 ug/cm2 (reference value: 302.4 +/- 5.9 mg)
Spodoptera litura [15] = test: Insecticidal activity against pupal stage of Spodoptera litura in compound-treated castor leaves assessed as pupal weight at 10 ug/cm2 (reference value: 302.4 +/- 5.9 mg)
Spodoptera litura [16] = test: Insecticidal activity against pupal stage of Spodoptera litura in compound-treated castor leaves assessed as pupal duration time at 5 ug/cm2 (reference value: 9.2 +/- 0.74 days)
Spodoptera litura [17] = test: Insecticidal activity against pupal stage of Spodoptera litura in compound-treated castor leaves assessed as pupal duration time at 10 ug/cm2 (reference value: 9.2 +/- 0.74 days)
Spodoptera litura [18] = test: Insecticidal activity against third-instar larval stage of Spodoptera litura in compound-treated castor leaves assessed as larval mortality at 5 ug/cm2 relative to control
Spodoptera litura [19] = test: Insecticidal activity against third-instar larval stage of Spodoptera litura in compound-treated castor leaves assessed as larval mortality at 10 ug/cm2 relative to control
Spodoptera litura [20] = test: Insecticidal activity against third-instar larval stage of Spodoptera litura in compound-treated castor leaves assessed as total larval duration time at 5 ug/cm2 (reference value: 12.4 +/- 0.48 days)
Spodoptera litura [21] = test: Insecticidal activity against third-instar larval stage of Spodoptera litura in compound-treated castor leaves assessed as total larval duration time at 10 ug/cm2 (reference value: 12.4 +/- 0.48 days)
Earias vittella [22] = test: Insecticidal activity against female adult Earias vitella assessed as adult longevity time at 5 ug/cm3 administered through artificial diet containing Abelmoschus esculentus seed powder (reference value: 8.6 +/- 0.48 days)
Earias vittella [23] = test: Insecticidal activity against female adult Earias vitella assessed as adult longevity time at 10 ug/cm3 administered through artificial diet containing Abelmoschus esculentus seed powder (reference value: 8.6 +/- 0.48 days)
Earias vittella [24] = test: Insecticidal activity against male adult Earias vitella assessed as adult longevity time at 5 ug/cm3 administered through artificial diet containing Abelmoschus esculentus seed powder (reference value: 8.2 +/- 0.4 days)
Earias vittella [25] = test: Insecticidal activity against male adult Earias vitella assessed as adult longevity time at 10 ug/cm3 administered through artificial diet containing Abelmoschus esculentus seed powder (reference value: 8.2 +/- 0.4 days)
Earias vittella [26] = test: Insecticidal activity against adult Earias vitella assessed as adult deformity at 10 ug/cm3 administered through artificial diet containing Abelmoschus esculentus seed powder (reference value: 4%)
Earias vittella [27] = test: Insecticidal activity against adult Earias vitella assessed as adult deformity at 5 ug/cm3 administered through artificial diet containing Abelmoschus esculentus seed powder (reference value: 4%)
Earias vittella [28] = test: Insecticidal activity against adult Earias vitella assessed as adult emergence at 5 ug/cm3 administered through artificial diet containing Abelmoschus esculentus seed powder (reference value: 88%)
Earias vittella [29] = test: Insecticidal activity against adult Earias vitella assessed as adult emergence at 10 ug/cm3 administered through artificial diet containing Abelmoschus esculentus seed powder (reference value: 88%)
Earias vittella [30] = test: Insecticidal activity against pupal stage of Earias vitella assessed as pupal mortality at 5 ug/cm3 administered through artificial diet containing Abelmoschus esculentus seed powder (reference value: 8%)
Earias vittella [31] = test: Insecticidal activity against pupal stage of Earias vitella assessed as pupal mortality at 10 ug/cm3 administered through artificial diet containing Abelmoschus esculentus seed powder (reference value: 8%)
Earias vittella [32] = test: Insecticidal activity against pupal stage of Earias vitella assessed as pupal weight at 5 ug/cm3 administered through artificial diet containing Abelmoschus esculentus seed powder (reference value: 88.2 +/- 4.01 mg)
Earias vittella [33] = test: Insecticidal activity against pupal stage of Earias vitella assessed as pupal weight at 10 ug/cm3 administered through artificial diet containing Abelmoschus esculentus seed powder (reference value: 88.2 +/- 4.01 mg)
Earias vittella [34] = test: Insecticidal activity against pupal stage of Earias vitella assessed as pupal duration time at 5 ug/cm3 administered through artificial diet containing Abelmoschus esculentus seed powder (reference value: 6.4 +/- 0.21 days)
Earias vittella [35] = test: Antifeedant activity against third-instar larval stage of Earias vitella assessed as decrease in diet consumption at 5 ug/cm3 administered through artificial diet containing Abelmoschus esculentus seed powder after 24 hr relative to acetone-treated control; parameters: scale not given: the % may be the effect or the level left
In short: (§2)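 Artificial diet was modified Klein medium with bhendi (Abelmoschus esculentus) seed powder in place of alfalfa. Compound in acetone was mixed into bhendi meal 12 h before diet preparation so the solvent evaporated. One 3 g diet cube was given to five freshly molted third-instar larvae in a muslin-covered container. After 24 h the cubes were weighed. %AF = 100 − (treated/control)×100.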

Earias vittella [36] = test: Antifeedant activity against third-instar larval stage of Earias vitella assessed as decrease in diet consumption at 10 ug/cm3 administered through artificial diet containing Abelmoschus esculentus seed powder after 24 hr relative to acetone-treated control; parameters: scale not given: the % may be the effect or the level left; in short: as §2
Earias vittella [37] = test: Insecticidal activity against pupal stage of Earias vitella assessed as pupal duration time at 10 ug/cm3 administered through artificial diet containing Abelmoschus esculentus seed powder (reference value: 6.4 +/- 0.21 days)
Earias vittella [38] = test: Insecticidal activity against third-instar larval stage of Earias vitella assessed as larval mortality at 10 ug/cm3 administered through artificial diet containing Abelmoschus esculentus seed powder (reference value: 4%)
Earias vittella [39] = test: Insecticidal activity against third-instar larval stage of Earias vitella assessed as larval mortality at 5 ug/cm3 administered through artificial diet containing Abelmoschus esculentus seed powder (reference value: 4%)
Earias vittella [40] = test: Insecticidal activity against third-instar larval stage of Earias vitella assessed as total larval duration time at 5 ug/cm3 administered through artificial diet containing Abelmoschus esculentus seed powder (reference value: 8.2 +/- 0.48 days)

Compound	Time (Earias vittella [1])	Activity (Spodoptera litura [2])	Activity (Spodoptera litura [3])	Time (Spodoptera litura [4])	Time (Spodoptera litura [5])	Time (Spodoptera litura [6])	Time (Spodoptera litura [7])	Activity (Spodoptera litura [8])	Activity (Spodoptera litura [9])	Activity (Spodoptera litura [10])	Activity (Spodoptera litura [11])	mortality at 5 µg/cm2 (Spodoptera litura [12])	mortality at 10 µg/cm2 (Spodoptera litura [13])	Activity (Spodoptera litura [14])	Activity (Spodoptera litura [15])	Time (Spodoptera litura [16])	Time (Spodoptera litura [17])	mortality at 5 µg/cm2 (Spodoptera litura [18])	mortality at 10 µg/cm2 (Spodoptera litura [19])	Time (Spodoptera litura [20])	further results
CC(=O)OC[C@@]12[C@@H](OC(C)=O)C[C@@H](C)[C@](C)([C@@H]3C[C@H]4CC(O)O[C@H]4O3)[C@H]1CC[C@H](OC(C)=O)[C@]21CO1 (stereo not given in full) [15-HYDROXYEPICARYOPTIN]	10.2 days	74%	78%	7.4 days	7 days	8 days	7.5 days	7.2%	9.6%	70.4%	62.4%	22.5%	27.6%	272.2 mg	258.8 mg	10.8 days	11.6 days	20%	32%	13.5 days	Time (Spodoptera litura [21]): 14.2 days; Time (Earias vittella [22]): 6.8 days; Time (Earias vittella [23]): 6.6 days; Time (Earias vittella [24]): 6.6 days; Time (Earias vittella [25]): 6.2 days; Activity (Earias vittella [26]): 4%; Activity (Earias vittella [27]): 4%; Activity (Earias vittella [28]): 68%; Activity (Earias vittella [29]): 62%; mortality (Earias vittella [30]): 28%; mortality (Earias vittella [31]): 34%; Activity (Earias vittella [32]): 58 mg; Activity (Earias vittella [33]): 57.2 mg; Time (Earias vittella [34]): 9 days; Activity (Earias vittella [35]): 62.15%; Activity (Earias vittella [36]): 71.84%; Time (Earias vittella [37]): 9.6 days; mortality (Earias vittella [38]): 8%; mortality (Earias vittella [39]): 8%; Time (Earias vittella [40]): 9.8 days
CC(=O)OC[C@@]12[C@@H](OC(C)=O)C[C@@H](C)[C@](C)([C@@H]3C[C@H]4C=CO[C@H]4O3)[C@H]1C[C@@H](O)[C@H](OC(=O)C(C)(C)OC(C)=O)[C@]21CO1 [CLERODENDRIN C]	8.2 days	56%	65%	8.9 days	8.2 days	9.2 days	8.5 days	4%	8%	76%	69.6%	20.2%	22.7%	289.8 mg	282.2 mg	10 days	10.6 days	12.5%	14%	12.5 days	Time (Spodoptera litura [21]): 12.5 days; Time (Earias vittella [22]): 7.6 days; Time (Earias vittella [23]): 7.2 days; Time (Earias vittella [24]): 7 days; Time (Earias vittella [25]): 6.8 days; Activity (Earias vittella [26]): 8%; Activity (Earias vittella [27]): 4%; Activity (Earias vittella [28]): 76%; Activity (Earias vittella [29]): 70.5%; mortality (Earias vittella [30]): 20%; mortality (Earias vittella [31]): 22.5%; Activity (Earias vittella [32]): 69 mg; Activity (Earias vittella [33]): 66.2 mg; Time (Earias vittella [34]): 7.2 days; Activity (Earias vittella [35]): 31%; Activity (Earias vittella [36]): 41.54%; Time (Earias vittella [37]): 7.8 days; mortality (Earias vittella [38]): 8%; mortality (Earias vittella [39]): 4%; Time (Earias vittella [40]): 8.4 days
